Experiments:
[1] = system: Human alphaherpesvirus 3; experiment: Antiviral activity against TK+ VZV OKA infected HEL cells assessed as reduction in virus plaque formation after 5 days; type: functional, organism-based; conditions: Human alphaherpesvirus 3, OKA, 120 h
[2] = Cytotoxicity against HEL cells assessed as inhibition of cell proliferation; type: cell-based; conditions: human
[3] = system: Human alphaherpesvirus 3; experiment: Antiviral activity against TK+ VZV YS infected HEL cells assessed as reduction in virus plaque formation after 5 days; type: functional, organism-based; conditions: Human alphaherpesvirus 3, YS, 120 h
[4] = system: Human alphaherpesvirus 2; experiment: Antiviral activity against acyclovir-sensitive HSV2 HG32 in african green monkey Vero cells assessed as inhibition of virus plaque formation; type: functional, organism-based; conditions: Human alphaherpesvirus 2, HG32, Vero
Method in brief: (§1)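 Vero cells were grown to density in DMEM with 10% fetal bovine serum, L-glutamine, penicillin and streptomycin, then preincubated 30 min with drug and kept in drug throughout. They were infected with 100 pfu per well, adsorbed 45 min and overlaid with 1.2% Avicel in DMEM. After 3 days, plaques were stained with crystal violet and counted.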

[5] = system: Human alphaherpesvirus 1; experiment: Antiviral activity against acyclovir-resistant and thymidine kinase deficient HSV1 KOS in HEL cells assessed as inhibition of virus induced cytopathicity within 48 hrs; type: functional, organism-based; conditions: Human alphaherpesvirus 1, KOS
Method in brief: (§2)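 Confluent HEL fibroblast cultures were inoculated with 100 CCID50 of virus per well. After 1 h adsorption, residual virus was removed and cells were incubated with serial dilutions of compound.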

[6] = system: Human alphaherpesvirus 2; experiment: Antiviral activity against acyclovir-resistant HSV2 ACR in african green monkey Vero cells assessed as inhibition of virus plaque formation; type: functional, organism-based; conditions: Human alphaherpesvirus 2, ACR; method in brief: as §1
[7] = Cytotoxicity against HEL cells assessed as alteration of cell morphology; type: cell-based; conditions: human
Method in brief: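 In HEL cells, the MCC is the minimal compound concentration producing a microscopically visible change in cell morphology.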

[8] = system: Human alphaherpesvirus 3; experiment: Antiviral activity against thymidine kinase deficient VZV 07/1 infected HEL cells assessed as reduction in virus plaque formation after 5 days; type: functional, organism-based; conditions: Human alphaherpesvirus 3, 07/1, HEL, 120 h
[9] = system: Human alphaherpesvirus 3; experiment: Antiviral activity against thymidine kinase deficient VZV YS/R infected HEL cells assessed as reduction in virus plaque formation after 5 days; type: functional, organism-based; conditions: Human alphaherpesvirus 3, YS/R, 120 h
[10] = system: Human alphaherpesvirus 2; experiment: Antiviral activity against HSV2; type: functional, organism-based
[11] = system: Human alphaherpesvirus 2; experiment: Antiviral activity against HSV2 G in HEL cells assessed as inhibition of virus induced cytopathicity within 48 hrs; type: functional, organism-based; conditions: Human alphaherpesvirus 2, strain G; method in brief: as §2
[12] = system: Human alphaherpesvirus 1; experiment: Antiviral activity against HSV1 KOS in HEL cells assessed as inhibition of virus induced cytopathicity within 48 hrs; type: functional, organism-based; conditions: Human alphaherpesvirus 1, KOS; method in brief: as §2

Row | SMILES | EC50 [1] [µM] | CC50 [2] [µM] | EC50 [3] [µM] | EC50 [4] [µM] | EC50 [5] [µM] | EC50 [6] [µM] | MCC [7] [µM] | EC50 [8] [µM] | EC50 [9] [µM] | EC50 [10] [µM] | EC50 [11] [µM] | EC50 [12] [µM]
1 | C[C@H](NP(=O)(OCCOCn1cnc2c(=O)[nH]c(N)nc21)Oc1cccc2ccccc12)C(=O)OCc1ccccc1 (some centres not stated) | 7.2 | 20 | 3.3 | 9.8 | 11 | 14.5 | > 50 | 6.9 |  |  |  | 
2 | Nc1nc2c(ncn2COCCO)c(=O)[nH]1 [ACYCLOVIR] |  | 1350 |  | 6 |  | > 100 | > 250 |  |  |  |  | 
3 | COC(=O)[C@H](C)NP(=O)(OCCOCn1cnc2c(=O)[nH]c(N)nc21)Oc1cccc2ccccc12 (some centres not stated) | 7.6 | > 100 | 10.9 | 40.4 | 80 | 15 | > 50 | 22 | 6.1 |  |  | 
4 | COC(=O)[C@H](C)NP(=O)(OCCOCn1cnc2c(=O)[nH]c(N)nc21)Oc1ccccc1 (some centres not stated) | 19 | 162 | 20 | 43.1 | 80 | 18.7 | > 100 | 24 | 16 | ≥ 100 | 15 | 
5 | Nc1nc2c(ncn2COCCOP(=O)(N[C@@H](Cc2ccccc2)C(=O)OCc2ccccc2)Oc2ccccc2)c(=O)[nH]1 (some centres not stated) | 5.2 | 86.9 | 6.6 | 20.3 | > 100 | 33.2 | > 50 | 8.4 | 10 |  | 8 | 
6 | C[C@H](NP(=O)(OCCOCn1cnc2c(=O)[nH]c(N)nc21)Oc1ccccc1)C(=O)OCc1ccccc1 (some centres not stated) | 0.72 | > 100 | 1 | 20.3 |  | 15.5 | > 50 | 1.8 | 0.59 |  | 1.4 | 0.9

Reference: ChEMBL document CHEMBL1155837 (Bioorg Med Chem Lett, 2008)
